Results gathered from unrelated publications.
Target: Mitogen-activated protein kinase 7 (MAPK7, Homo sapiens, UniProt Q13164)

`c1ccc(CNc2nc(N3CCOc4ccccc43)nc3c2CCCC3)cc1` gave an inhibition of -6.4% (target engagement in cells, inhibitor, chemoproteomics; 20 mM).
For `CNc1cc(Oc2cc(C(=O)Nc3cc(N4CCN(C)CC4)cc(C(F)(F)F)c3)ccc2C)ncn1`, the inhibition was -24.1% (target engagement in cells, inhibitor, chemoproteomics; Huh-7; 1 µM).
The remaining activity of `Cc1sc(C(=O)NC2COC2)cc1-n1cc(NC(=O)Nc2c(F)cccc2Cl)cn1` is reported as 95.7% (enzyme activity, inhibitor; 10 µM).
`CSc1cccnc1N1CCN(Cc2nc3ccccc3[nH]2)CC1` has a remaining binding of 100% (cell-free assay, competition with immobilised ligand; 1 µM).
The remaining activity of `CC(C)(O)[C@H]1CC[C@H](Nc2ccc3ncc(-c4cccc(C(F)(F)F)c4)n3n2)CC1` is reported as 98.9% (enzyme activity, inhibitor; 1 µM).
For `COc1cccc2c(NCc3ccccc3)nc(-n3c(N)nc4ccccc43)nc12`, the inhibition was -14.3% (target engagement in cells, inhibitor, chemoproteomics; 20 mM).
`Cc1ccc(C(=O)Nc2ccc(CN3CCN(C)CC3)c(C(F)(F)F)c2)cc1C#Cc1cnc2cccnn12` has a remaining activity of 98% (enzyme activity, inhibitor; 23.5 nM).
`Cc1nc(N2CC[C@@H](O)C2)ncc1-c1cc(C(F)(F)F)cc2[nH]ncc12` gave a remaining binding of 83% (binding, competition with immobilised ligand; 1 µM).
The remaining activity of `O=C(Nc1cnn(-c2csc(C(=O)NC3COC3)c2)c1)Nc1c(F)cccc1Cl` is reported as 75.9% (enzyme activity, inhibitor; 5 µM).
With `Cc1nccc(COC(=O)N2C[C@@H]3[C@@H](CNC(=O)c4ccc5[nH]nnc5c4)[C@@H]3C2)n1` the remaining binding was 98% (cell-free assay, competition with immobilised ligand; 1 µM).
With `FC(F)(F)Oc1cccc(-c2cnc3ccc(-c4ccncc4)nn23)c1` the activity vs control was 51% (enzyme activity, inhibitor, radiometric; 1 µM).
The remaining activity of `CC(C)(C)c1nc2c(s1)c1nc(N)ncc1c1ccc(NS(=O)(=O)c3c(F)cccc3F)c(F)c12` is reported as 80% (enzyme activity, inhibitor, radiometric; 1 µM).
`COc1cc(Nc2cnc(C#N)c(O[C@H](C)CN(C)C)n2)ncc1-c1cnn(C)c1` gave a remaining activity of 85% (enzyme activity, inhibitor, radiometric; 10 µM).
